Results reported in ChEMBL document CHEMBL1122155, “Synthesis and biological evaluation of novel pyrimidine nucleoside analogues of 1,4-oxathiane, 1,4-dithiane, and 1,4-dioxane” (1982).
Several values for one entry are separate records, joined by “and”; a condition that tells them apart may be missing. Equal values may be shown once.

Assays:
L1210 [1] = experiment: In vitro antitumor activity (tumor cell growth inhibition) against mouse […] leukemia L1210; assay type: functional
In short: (§1)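 L1210 and K-562 cells grown in RPMI 1640 with 10% fetal calf serum plus penicillin/streptomycin. Suspensions of 10^3–10^4 cells/mL were plated, and compound (Me2SO stock diluted in medium) was added the following day. Final Me2SO was 0.5%, with two wells per concentration. Cells were counted by Coulter counter at 5–6 days. ID50 was taken from log-log concentration vs cell number plots, with untreated controls as 100%.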

K562 [2] = experiment: In vitro antitumor activity (tumor cell growth inhibition) against human erythroleukemia K-562; assay type: functional; in short: as §1
L1210 [3] = experiment: In vitro antitumor activity against mouse […] leukemia L1210; assay type: functional
In short: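 L1210 cells in RPMI 1640 with 10% fetal calf serum and penicillin/streptomycin were seeded at 10^3-10^4 cells/mL. Compounds were dissolved in Me2SO, diluted in medium, and added the next day (final 0.5% Me2SO, matching controls), in duplicate wells. After 5-6 days, before controls peaked, cells were Coulter-counted. ID50 was read from log-log concentration vs cell-number plots, with controls as 100%.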

MDAY-D2 = experiment: In vitro antitumor activity (tumor cell growth inhibition) against MDAY-D2 cells; assay type: functional, Mus musculus
In short: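 MDAY-D2 cells in Alpha MEM with 10% fetal calf serum, penicillin and streptomycin. Seeded at 10^3–10^4 cells/mL. Next day, compound dissolved in Me2SO and diluted in medium was added (final 0.5% Me2SO), with duplicate wells per concentration. Coulter counts after 5–6 days, before controls reached maximal density. ID50 was read from log-log plots of concentration vs cell number, with controls as 100%.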

L1210 [4] = experiment: In vitro antitumor activity against mouse […] leukemia L1210 cells; assay type: functional; in short: as §1
K562 [5] = experiment: In vitro antitumor activity against human erythroleukemia K-562 cells; assay type: functional; in short: as §1
K562 [6] = experiment: In vitro antitumor activity (tumor cell growth inhibition) against human erythroleukemia K-562 cells; assay type: functional; in short: as §1

Molecule `O=c1[nH]c(=O)n(C2=COCCS2)cc1F` has an ID50 (L1210 [1]) of 20 µM and an ID50 (K562 [2]) of 380 µM.

With `O=c1[nH]c(=O)n(C2CCCO2)cc1F` (stereo not drawn) [TEGAFUR] the ID50 (L1210 [3]) was 8.4 µM.

With `O=c1[nH]c(=O)n(C2CSCCS2)cc1F` (stereo not drawn) the ID50 (MDAY-D2) was 500 µM, the ID50 (L1210 [4]) was 0.65 mM l-1 and 0.23 mM l-1 and the ID50 (K562 [5]) was > 1020 µM.

In the case of `Cc1cn(C2CSCCS2)c(=O)[nH]c1=O` (stereo not drawn), the ID50 (L1210 [4]) is reported as 0.23 mM l-1 and 0.21 mM l-1 and the ID50 (K562 [5]) is reported as 670 µM.

`O=c1[nH]c(=O)n(C2COCC[S+]2[O-])cc1F` (stereo not drawn) was tested, and the ID50 (K562 [6]) was > 990 µM and the ID50 (K562 [5]) was > 1010 µM.

`O=c1[nH]cc(F)c(=O)[nH]1` [FLUOROURACIL] was tested, and the ID50 (MDAY-D2) was 0.2 µM and the ID50 (K562 [5]) was 0.0023 mM l-1 and 0.0046 mM l-1.

With `O=c1[nH]c(=O)n(C2COCCS2)cc1F` (stereo not drawn) the ID50 (MDAY-D2) was 4600 µM, the ID50 (L1210 [4]) was > 1060 µM and the ID50 (K562 [5]) was >1.06 mM l-1 and >1.05 mM l-1.

With `O=c1ccn(C2CSCCS2)c(=O)[nH]1` (stereo not drawn) the ID50 (L1210 [4]) was 240 µM and the ID50 (K562 [5]) was > 1050 µM.

`O=c1[nH]c(=O)n(C2COCCO2)cc1F` (stereo not drawn) was tested, and the ID50 (MDAY-D2) was > 1000 µM, the ID50 (L1210 [4]) was > 970 µM and the ID50 (K562 [5]) was >1.09 mM l-1 and >0.97 mM l-1.

In the case of `O=c1[nH]c(=O)n(C2CSCCO2)cc1F` (stereo not drawn), the ID50 (MDAY-D2) is reported as 1400 µM, the ID50 (L1210 [4]) is reported as > 1010 µM and the ID50 (K562 [5]) is reported as >1 mM l-1 and 0.46 mM l-1.
